Results reported in PMC7572827 (Clinical cancer research : an official journal of the …, 2020).
Where “and” joins values, the source holds several entries; their conditions need not be identical. Equal values may be shown once. Entries after “also recorded” stand apart in the source; their conditions may differ. Read-outs that look alike come from different tables or passages of the source.

Assays:
[1] = tested on: MYC and AR-signaling; assay: RNA-seq gene set enrichment analysis of paired metastatic tumor biopsies; assay type: in vivo, human; settings: four patients, with enzalutamide, median eight weeks of treatment
[2] = tested on: BET inhibitor target genes MYC, IL-8, CCR1, GPR183, IL1RN; assay: Whole blood RNA expression of BET inhibitor target genes; assay type: in vivo, human
How it was run: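 mCRPC patients received the oral test compound once daily plus enzalutamide 160 mg daily. Whole blood RNA was sampled pre-dose and 2, 4, 6 and 24 h after the cycle 1 day 1 dose. Panel: MYC, IL-8, CCR1, GPR183, HEXIM1, IL1RN. Expression change was correlated with parent plus active metabolite exposure: AUC0–2 for MYC and GPR183, AUC0–4 for CCR1, IL1RN and IL-8. Exposure was measured by plasma LC/MS/MS.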

[3] = Phase 1b/2a safety: treatment-related adverse events; assay type: in vivo, human
How it was run: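 Open-label, multicenter phase 1b/2 trial in progressive mCRPC patients resistant to abiraterone and/or enzalutamide. Test compound was given orally once daily, starting at 36 mg, with 3+3 escalation up to 144 mg daily. Expansion cohorts received 48 or 96 mg daily. All patients took enzalutamide 160 mg daily, with a 14-day enzalutamide lead-in if not already on it. Cycles were 28 days. Adverse events were graded by CTC v4.0, with assessments weekly in cycles 1–2, every 2 weeks in cycle 3, then every 4 weeks.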

[4] = tested on: metastatic castration-resistant prostate cancer (mCRPC); assay type: in vivo, human
[5] = tested on: mCRPC; settings: SWITCH phase 2 crossover study; cited from earlier work
[6] = Plasma pharmacokinetics by LC/MS/MS; settings: steady-state, by ZEN-3694 dose level

CNc1nc2ncc(-c3c(C)noc3C)cc2n1Cc1ccccc1 [ZEN-3694]
Gene set enrichment, on-treatment versus baseline tumor biopsies [1]: down-regulation of expression of MYC and AR-signaling | Mean difference in whole blood RNA expression of BETi targets ([2]; 4 hours post-ZEN-3694 dose, p ≤ 0.0001): up to 4 fold | Decrease in whole blood mRNA levels of BET inhibitor target genes MYC, IL-8, CCR1, GPR183, IL1RN ([2]; dose-dependent, post-C1D1 dose): 2–4 fold | Dose level at which decrease in BET inhibitor target gene expression plateaus ([2]; in vivo): ≥ 96 mg | Duration of decrease in whole blood mRNA levels of BET inhibitor target genes ([2]; in vivo): at least 8 hours | Treatment-related AE all grades, patients: Fatigue ([3]; 36mg QD n=4): 1 | Treatment-related AE all grades, patients: Visual symptoms ([3]; 36mg QD n=4): 3 | Treatment-related AE all grades, patients: Weight loss & Abnormal WL ([3]; 36mg QD n=4): 1 | Treatment-related AE all grades, patients: Constipation ([3]; 48 mg QD n=21): 1 | Treatment-related AE all grades, patients: Decreased Appetite ([3]; 48 mg QD n=21): 2 | Treatment-related AE all grades, patients: Dysgeusia ([3]; 48 mg QD n=21): 2 | Treatment-related AE all grades, patients: Dyspepsia ([3]; 48 mg QD n=21): 1 | Treatment-related AE all grades, patients: Fatigue ([3]; 48 mg QD n=21): 8 | Treatment-related AE all grades, patients: Nausea ([3]; 48 mg QD n=21): 7 | Treatment-related AE all grades, patients: Photopsia ([3]; 48 mg QD n=21): 1 | Treatment-related AE all grades, patients: Photosensitivity ([3]; 48 mg QD n=21): 2 | Treatment-related AE all grades, patients: Rash maculopapular ([3]; 48 mg QD n=21): 3 | Treatment-related AE all grades, patients: Thrombocytopenia ([3]; 48 mg QD n=21): 1 | Treatment-related AE all grades, patients: Visual symptoms ([3]; 48 mg QD n=21): 12 | Treatment-related AE all grades, patients: Vomiting ([3]; 48 mg QD n=21): 1 | Treatment-related AE all grades, patients: Decreased Appetite ([3]; 72mg QD n=6): 1 | Treatment-related AE all grades, patients: Diarrhea ([3]; 72mg QD n=6): 1 | Treatment-related AE all grades, patients: Dizziness ([3]; 72mg QD n=6): 1 | Treatment-related AE all grades, patients: Dysgeusia ([3]; 72mg QD n=6): 0 | Treatment-related AE all grades, patients: Fatigue ([3]; 72mg QD n=6): 2 | Treatment-related AE all grades, patients: Nausea ([3]; 72mg QD n=6): 3 | Treatment-related AE all grades, patients: Taste disorder ([3]; 72mg QD n=6): 1 | Treatment-related AE all grades, patients: Thrombocytopenia ([3]; 72mg QD n=6): 2 | Treatment-related AE all grades, patients: Visual symptoms ([3]; 72mg QD n=6): 6 | Treatment-related AE all grades, patients: Weight loss & Abnormal WL ([3]; 72mg QD n=6): 1 | Treatment-related AE all grades, patients: Blood creatinine Increased ([3]; 96mg QD n=31): 3 | Treatment-related AE all grades, patients: Constipation ([3]; 96mg QD n=31): 3 | Treatment-related AE all grades, patients: Decreased Appetite ([3]; 96mg QD n=31): 10 | Treatment-related AE all grades, patients: Diarrhea ([3]; 96mg QD n=31): 5 | Treatment-related AE all grades, patients: Dizziness ([3]; 96mg QD n=31): 3 | Treatment-related AE all grades, patients: Dysgeusia ([3]; 96mg QD n=31): 10 | Treatment-related AE all grades, patients: Dyspepsia ([3]; 96mg QD n=31): 2 | Treatment-related AE all grades, patients: Fatigue ([3]; 96mg QD n=31): 13 | Treatment-related AE all grades, patients: Nasal congestion ([3]; 96mg QD n=31): 3 | Treatment-related AE all grades, patients: Nausea ([3]; 96mg QD n=31): 17 | Treatment-related AE all grades, patients: Photopsia ([3]; 96mg QD n=31): 3 | Treatment-related AE all grades, patients: Photosensitivity ([3]; 96mg QD n=31): 3 | Treatment-related AE all grades, patients: Rash ([3]; 96mg QD n=31): 3 | Treatment-related AE all grades, patients: Rash maculopapular ([3]; 96mg QD n=31): 1 | Treatment-related AE all grades, patients: Taste disorder ([3]; 96mg QD n=31): 3 | Treatment-related AE all grades, patients: Thrombocytopenia ([3]; 96mg QD n=31): 6 | Treatment-related AE all grades, patients: Vision blurred ([3]; 96mg QD n=31): 2 | Treatment-related AE all grades, patients: Visual symptoms ([3]; 96mg QD n=31): 17 | Treatment-related AE all grades, patients: Vomiting ([3]; 96mg QD n=31): 3 | Treatment-related AE all grades, patients: Weight loss & Abnormal WL ([3]; 96mg QD n=31): 3 | Dose-limiting toxicity ([3]; 96 mg/day dose level, Grade 3 nausea, cycle 1): One patient | Treatment-related AE all grades, patients: Decreased Appetite ([3]; 120mg QD N=4): 3 | Treatment-related AE all grades, patients: Dysgeusia ([3]; 120mg QD N=4): 1 | Treatment-related AE all grades, patients: Fatigue ([3]; 120mg QD N=4): 3 | Treatment-related AE all grades, patients: Nausea ([3]; 120mg QD N=4): 3 | Treatment-related AE all grades, patients: Vision blurred ([3]; 120mg QD N=4): 1 | Treatment-related AE all grades, patients: Visual symptoms ([3]; 120mg QD N=4): 4 | Treatment-related AE all grades, patients: Vomiting ([3]; 120mg QD N=4): 1 | Treatment-related AE all grades, patients: Weight loss & Abnormal WL ([3]; 120mg QD N=4): 1 | Patients requiring dose reduction and/or discontinuation ([3]; 120 mg/day): 75% | Treatment-related AE all grades, patients: Decreased Appetite ([3]; 144mg QD N=3): 2 | Treatment-related AE all grades, patients: Dysgeusia ([3]; 144mg QD N=3): 3 | Treatment-related AE all grades, patients: Fatigue ([3]; 144mg QD N=3): 1 | Treatment-related AE all grades, patients: Nausea ([3]; 144mg QD N=3): 2 | Treatment-related AE all grades, patients: Rash maculopapular ([3]; 144mg QD N=3): 1 | Treatment-related AE all grades, patients: Thrombocytopenia ([3]; 144mg QD N=3): 1 | Treatment-related AE all grades, patients: Visual symptoms ([3]; 144mg QD N=3): 2 | Treatment-related AE all grades, patients: Weight loss & Abnormal WL ([3]; 144mg QD N=3): 2 | Patients requiring dose reduction and/or discontinuation ([3]; 144 mg/day): 100% | Treatment-related AE all grades, patients: Blood creatinine Increased ([3]; 6Dmg QD n=6): 2 | Treatment-related AE all grades, patients: Decreased Appetite ([3]; 6Dmg QD n=6): 2 | Treatment-related AE all grades, patients: Dysgeusia ([3]; 6Dmg QD n=6): 0 | Treatment-related AE all grades, patients: Fatigue ([3]; 6Dmg QD n=6): 1 | Treatment-related AE all grades, patients: Nausea ([3]; 6Dmg QD n=6): 2 | Treatment-related AE all grades, patients: Taste disorder ([3]; 6Dmg QD n=6): 1 | Treatment-related AE all grades, patients: Thrombocytopenia ([3]; 6Dmg QD n=6): 1 | Treatment-related AE all grades, patients: Visual symptoms ([3]; 6Dmg QD n=6): 4 | Treatment-related AE all grades, patients: Blood creatinine Increased ([3]; TOTAL n=75): 5 (6.7) n (%) | Treatment-related AE all grades, patients: Constipation ([3]; TOTAL n=75): 4 (5.3) n (%) | Treatment-related AE all grades, patients: Decreased Appetite ([3]; TOTAL n=75): 20 (26.7) n (%) | Treatment-related AE all grades, patients: Diarrhea ([3]; TOTAL n=75): 6(8) n (%) | Treatment-related AE all grades, patients: Dizziness ([3]; TOTAL n=75): 4 (5.3) n (%) | Treatment-related AE all grades, patients: Dysgeusia ([3]; TOTAL n=75): 16 (21.3) n (%) | Treatment-related AE all grades, patients: Dyspepsia ([3]; TOTAL n=75): 3(4) n (%) | Treatment-related AE all grades, patients: Fatigue ([3]; TOTAL n=75): 29 (38.7) n (%) | Treatment-related AE all grades, patients: Nasal congestion ([3]; TOTAL n=75): 3(4) n (%) | Treatment-related AE all grades, patients: Nausea ([3]; TOTAL n=75): 34 (45.3) n (%) | Treatment-related AE all grades, patients: Photopsia ([3]; TOTAL n=75): 4 (5.3) n (%) | Treatment-related AE all grades, patients: Photosensitivity ([3]; TOTAL n=75): 5 (6.7) n (%) | Treatment-related AE all grades, patients: Rash ([3]; TOTAL n=75): 3(4) n (%) | Treatment-related AE all grades, patients: Rash maculopapular ([3]; TOTAL n=75): 5 (6.7) n (%) | Treatment-related AE all grades, patients: Taste disorder ([3]; TOTAL n=75): 5 (6.7) n (%) | Treatment-related AE all grades, patients: Thrombocytopenia ([3]; TOTAL n=75): 11 (14.7) n (%) | Treatment-related AE all grades, patients: Vision blurred ([3]; TOTAL n=75): 3(4) n (%) | Treatment-related AE all grades, patients: Visual symptoms ([3]; TOTAL n=75): 48 (64) n (%) | Treatment-related AE all grades, patients: Vomiting ([3]; TOTAL n=75): 5 (6.7) n (%) | Treatment-related AE all grades, patients: Weight loss & Abnormal WL ([3]; TOTAL n=75): 8(10.7) n (%) | Maximum tolerated dose ([3]; ZEN-3694 36 to 144 mg daily with enzalutamide 160 mg daily): without reaching an MTD; also recorded: not reached | Patients requiring dose reduction and/or treatment discontinuation due to adverse events ([3]; all dose levels, 24/75): 32% | Patients with Grade ≥ 3 treatment-related adverse event ([3]; all dose levels, n=75, with enzalutamide): 18.7% | Patients requiring dose reduction and/or discontinuation ([3]; doses from 36 mg – 96 mg/day): 10%−35% | Recommended phase 2 dose ([3]; in combination with enzalutamide): 96 mg/day | Grade ≥ 3 nausea ([3]; n=75, with enzalutamide): 4% | Patients discontinued for adverse event ([3]; nine patients): 12% | Patients remaining on treatment without progression at data cut-off ([4]; 7 patients): 9% | Patients on treatment greater than 24 months without progression ([4]; four patients): 5% | Median time to progression (TTP) ([4]; higher canonical AR transcriptional activity in baseline biopsy): 19 weeks | Composite median radiographic or clinical progression-free survival ([4]; overall cohort): 5.5 months | Median radiographic progression-free survival (rPFS) ([4]; overall cohort, with enzalutamide): 9.0 months and 9 months | Median rPFS ([4]; patients that had progressed on abiraterone): 7.8 months | Median rPFS ([4]; primary resistance to prior first-line AR targeted therapy, progression within 6 months, N = 12): 10.6 months | Composite median PFS ([4]; primary resistance, progression within 16 weeks, N = 5): 10.6 months | Composite median radiographic or clinical progression-free survival ([4]; prior progression on abiraterone): 5.5 months | Median rPFS ([4]; radiographic progression at study entry): 7.8 months | Median rPFS ([4]; serum PSA consistently rose beyond 12 weeks, N = 21): 7.2 months | Median rPFS ([4]; tumors with high AR activity): 4.3 months | Median rPFS ([4]; tumors with low AR score): 10.4 months | Median TTP ([4]; without aggressive variant clinical features, p = 0.24): 5.5 months

C[C@]12CC[C@H](O)CC1=CC[C@@H]1[C@@H]2CC[C@]2(C)C(c3cccnc3)=CC[C@@H]12 [abiraterone]
Median PFS, second line [5]: 1.7 months

CNC(=O)c1ccc(N2C(=S)N(c3ccc(C#N)c(C(F)(F)F)c3)C(=O)C2(C)C)cc1F [enzalutamide]
Impact of ZEN-3694 on concentration [6]: no significant impact | Median PFS, second line [5]: 3.5 months
